Active and inactive are the calls of the source. The calls are words filed in the database; no cut-off is given here.
Key:
[1] = Cytotoxicity against human HuH7 cells at 250 uM after 144 hrs by MTT assay; assay type: functional; details: Huh-7, 144 h
How it was run: (§1)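 MTT assay. HuH7 cells were seeded at 5x10⁴/well and grown 24 h in complete medium, then switched to 2% FCS medium containing compound (10⁻⁶–10⁻³ M) for 144 h. Cells were washed with PBS, given MTT (2 mg/mL) for 4 h at 37 °C, and formazan was dissolved in DMSO. OD was read at 570 nm. Mean ± SD of three independent experiments.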

[2] = Stability of the compound in D2O assessed as [31P] NMR chemical shift after 1 day by [31P]NMR spectroscopy; assay type: physicochemical; details: 24 h
Huh-7 [3] = experiment: Cytotoxicity against human HuH7 cells at 125 uM after 144 hrs by MTT assay in presence of IBMX; assay type: functional, cell-based
How it was run: (§2)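 MTT viability assay with the cells pretreated with IBMX (1 mM) before compound addition; the pretreatment time is given as 30 min in Methods and 1 h in the legend. Then 144 h exposure in 2% FCS medium, MTT (2 mg/mL) for 4 h at 37 °C, DMSO solubilisation and OD read at 570 nm. Mean ± SD of three independent experiments.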

Serum [4] = experiment: Stability in human serum assessed as [31P] NMR chemical shift after 3 days by [31P]NMR spectroscopy; assay type: ADME, cell-free; details: 72 h
[5] = Stability of the compound in cell culture medium assessed as [31P] NMR chemical shift after 5 days by [31P]NMR spectroscopy; assay type: physicochemical; details: 120 h
[6] = Stability of the compound in D2O assessed as [31P] NMR chemical shift after 3 days by [31P]NMR spectroscopy; assay type: physicochemical; details: 72 h
[7] = Stability of the compound in D2O assessed as [31P] NMR chemical shift after 5 days by [31P]NMR spectroscopy; assay type: physicochemical; details: 120 h
[8] = Cell cycle arrest in human HuH7 cells assessed as accumulation at G1 phase after 144 hrs by […]propidium iodide staining-based FACS analysis; assay type: functional; details: Huh-7
[9] = Stability of the compound in cell culture medium assessed as [31P] NMR chemical shift after 3 days by [31P]NMR spectroscopy; assay type: physicochemical; details: 72 h
Serum [10] = experiment: Stability in human serum assessed as [31P] NMR chemical shift after 1 day by [31P]NMR spectroscopy; assay type: ADME, cell-free; details: 24 h
[11] = Stability of the compound in cell culture medium assessed as [31P] NMR chemical shift after 1 day by [31P]NMR spectroscopy; assay type: physicochemical; details: 24 h
Huh-7 [12] = experiment: (§3) Cytotoxicity against human HuH7 cells after 144 hrs by MTT assay; assay type: functional, cell-based; how it was run: as §1
[13] = as §3; assay type: functional, cell-based; details: Huh-7, 144 h; how it was run: as §1
Huh-7 [14] = experiment: Induction of apoptosis in human HuH7 cells after 144 hrs by Annexin V/propidium iodide staining-based FACS analysis; assay type: functional, cell-based
How it was run: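 HuH7 cells were exposed to compound for 144 h, then treated and untreated cells were stained with Annexin V and PI. Flow cytometry scored early apoptosis as Ann V⁺/PI⁻ and late apoptosis as Ann V⁺/PI⁺.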

Huh-7 [15] = experiment: (§4) Antiinvasive activity against human HuH7 cells at 100 uM after 24 hrs by matrigel assay relative to control; assay type: functional
How it was run: (§5)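 Boyden chambers with 8 µm-pore filters coated with Matrigel. 2.5 × 10⁵ HuH7 cells were seeded in the upper well with 100 µM compound. HGF (20 ng/mL) in the lower chamber served as chemoattractant. After 24 h, non-invaded cells were wiped off, and filters were methanol-fixed and haematoxylin-stained. Cells on the lower surface were counted in 10 fields, expressed as % of control; mean ± SD of three independent experiments.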

Serum [16] = experiment: Stability in human serum assessed as [31P] NMR chemical shift after 5 days by [31P]NMR spectroscopy; assay type: ADME, cell-free; details: 120 h
[17] = Stability in human HuH7 cell extract assessed as compound remaining by measuring [31P] NMR chemical shift at 0.5 mM after 5 days by [31P]NMR spectroscopy; assay type: ADME, cell-based; details: huh-7, 120 h, 500 µM
[18] = Antimigratory activity against human HuH7 cells at 100 uM after 24 hrs relative to control; assay type: functional; details: Huh-7, 24 h
How it was run: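 Migration chambers with the insert undersides coated overnight at 4 °C with fibronectin (100 µg/mL). 2.5 × 10⁵ HuH7 cells were placed in the upper chamber with 100 µM compound, with HGF (20 ng/mL) in the lower chamber. After 24 h, non-migrated cells were scraped off, and cells on the lower face were fixed, stained and counted. Results are % of control set at 100%; triplicate.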

[19] = Drug metabolism in human HuH7 cell extract assessed as phosphorylated metabolite formation by measuring [31P] NMR chemical shift at 0.5 mM after 5 days by [31P]NMR spectroscopy; assay type: ADME, cell-based; details: huh-7, 120 h, 500 µM
Huh-7 [20] = experiment: Cytotoxicity against human HuH7 cells at 400 uM after 144 hrs by MTT assay in presence of IBMX; assay type: functional, cell-based
How it was run: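 HuH7 cells pretreated with IBMX (1 mM) before bisphosphonate was added. Cells were seeded at 5x10⁴ cells/well and held 24 h in complete medium, then exposed 144 h to compound in 2% FCS medium. Read-out by MTT (2 mg/mL, 4 h, 37 °C), DMSO solubilisation, OD 570 nm. Mean ± SD of three independent experiments.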

[21] = as §4; assay type: functional, Huh-7; how it was run: as §5
[22] = Cytotoxicity against human HuH7 cells at 10 uM to 1 mM after 144 hrs by MTT assay; assay type: functional, Huh-7; how it was run: as §1
[23] = Cytotoxicity against human HuH7 cells at 1 mM after 144 hrs by MTT assay; assay type: cell-based; details: huh-7, 144 h, 1000 µM
How it was run: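 HuH7 cells plated at 5x10⁴ cells/well in complete medium for 24 h, then switched to 2% FCS medium with bisphosphonate (10^-6 to 10^-3 M range) for 144 h. PBS wash, then MTT (2 mg/mL) 4 h at 37 °C, formazan dissolved in DMSO, OD read at 570 nm. Mean ± SD of three independent experiments.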

Huh-7 [24] = experiment: Cytotoxicity against human HuH7 cells at 1 mM after 144 hrs by MTT assay in presence of IBMX; assay type: functional, cell-based; how it was run: as §2

Question: What does the source list for `O=P(O)(Oc1ccccc1)C(O)(c1ccc(Br)cc1)P(=O)(O)Oc1ccccc1` (stereo not given)?
Answer: inhibition at 250 µM [1]: 80%; Stability [2]: 12.8 ppm; Activity (Huh-7 [3]): inactive; Stability (Serum [4]): 12.65 ppm; Stability [5]: 12.83 ppm; Stability [6]: 12.78 ppm; Stability [7]: 12.8 ppm; Activity [8]: 58%; Stability [9]: 12.83 ppm; Stability (Serum [10]): 12.85 ppm; Stability [11]: 12.85 ppm; inhibition (Huh-7 [12]): Dose-dependent effect; IC50 [13]: 125 µM; Activity (Huh-7 [14]): Active; Activity (Huh-7 [15]): inactive; Stability (Serum [16]): 12.8 ppm; Stability [17]: 12.09 ppm; inhibition at 100 µM [18]: 68%; Drug metabolism [19]: metabolite_detected

Question: Which results are given for `O=P(O)(O)C(O)(c1ccc(Br)cc1)P(=O)(O)O`?
Answer: Activity (Huh-7 [20]): Active; Activity [8]: 58%; inhibition (Huh-7 [12]): Dose-dependent effect; IC50 [13]: 440 µM; Activity (Huh-7 [14]): Active; Activity [21]: 40%; inhibition at 100 µM [18]: 95%

Question: For `COP(=O)(O)C(O)(c1ccc(Br)cc1)P(=O)(O)OC` (stereo not given), which “inhibition (INH)” value [22] is on record?
Answer: 15%

Question: For `CC(C)Cn1c(=O)n(C)c(=O)c2[nH]cnc21` [ISOBUTYLMETHYLXANTHINE], which Activity [23] is on record?
Answer: Non-toxic

Question: For `O.O=P(O)(O)C(O)(Cn1ccnc1)P(=O)(O)O` [ZOLEDRONIC ACID], which inhibition at 250 µM [1] is on record?
Answer: 80%

Question: And the IC50 [13]?
Answer: 60 µM

Question: What about the Activity [21] of the same molecule?
Answer: 54%

Question: And the inhibition at 100 µM [18]?
Answer: 72%

Question: What does the source list for `O=P(O)(O)C(O)(c1ccc(Br)cc1)P(=O)(O)Oc1ccccc1` (stereo not given)?
Answer: inhibition at 250 µM [1]: 80%; inhibition (Huh-7 [12]): Dose-dependent effect; IC50 [13]: 100 µM

Question: Which Activity (Huh-7 [24]) does the source give for `O=P(O)(O)C(O)(c1ccccc1)P(=O)(O)O` here?
Answer: Active

Question: And the “inhibition (INH)” value [22]?
Answer: 15%

Question: What does the source list for `O=P(O)(Oc1ccccc1)C(O)(c1ccccc1)P(=O)(O)Oc1ccccc1` (stereo not given)?
Answer: Activity (Huh-7 [24]): inactive; inhibition (Huh-7 [12]): Dose-dependent effect; IC50 [13]: 555 µM

Source: ChEMBL document CHEMBL3232952, “Bisphosphonate prodrugs: synthesis and biological evaluation in HuH7 hepatocarcinoma cells” (Eur J Med Chem, 2014)
